Data: ChEMBL document CHEMBL2057139, “Synthesis, antimalarial activity and cytotoxicity of 10-aminoethylether derivatives of artemisinin” (Bioorg Med Chem, 2012)

Experiments:
Plasmodium falciparum [1] = test: Antimalarial activity against asexual erythrocyte stage of chloroquine-sensitive Plasmodium falciparum D10 by parasite lactate dehydrogenase assay; format: functional, organism-based
Outline: (§1)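 Asexual erythrocyte-stage P. falciparum kept in continuous culture (modified Trager–Jensen). Growth was read by parasite lactate dehydrogenase assay. Stocks were 20 mg/ml in 100% DMSO, sonicated, and tested as suspension if not dissolved. Full dose–response started at 100 ng/ml, with 2-fold serial dilution in complete medium to 10 concentrations (lowest 0.2 ng/ml). Each strain was tested in triplicate on one occasion. IC50 is 50% parasite growth inhibition.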

CHO = test: Cytotoxicity against CHO cells by MTT assay; format: cell-based, Cricetulus griseus; conditions: for Activity: chinese hamster, cho; for IC50: Cricetulus griseus, CHO
Plasmodium falciparum [2] = test: Antimalarial activity against asexual erythrocyte stage of chloroquine-resistant Plasmodium falciparum Dd2 by parasite lactate dehydrogenase assay; format: functional, organism-based; outline: as §1
Plasmodium falciparum [3] = test: Resistance index ratio of IC50 for asexual erythrocyte stage of chloroquine-resistant Plasmodium falciparum Dd2 to IC50 for asexual erythrocyte stage of chloroquine-sensitive Plasmodium falciparum D10; format: functional

## C[C@H]1[C@@H](OCCN2CCNCC2)O[C@@H]2O[C@@]3(C)CC[C@H]4[C@H](C)CC[C@@H]1[C@@]24OO3.O=C(O)C(=O)O
Plasmodium falciparum [1]
  IC50: 1.8 nM
CHO
  Activity: Non-toxic
Plasmodium falciparum [2]
  IC50: 50.9 nM
Plasmodium falciparum [3]
  Ratio IC50: 28.318

## CC(C)CNCCO[C@H]1O[C@@H]2O[C@@]3(C)CC[C@H]4[C@H](C)CC[C@@H]([C@H]1C)[C@@]24OO3.O=C(O)C(=O)O
Plasmodium falciparum [1]
  IC50: 4.01 nM
CHO
  IC50: 72900 nM
Plasmodium falciparum [2]
  IC50: 54.9 nM
Plasmodium falciparum [3]
  Ratio IC50: 13.68

## C[C@H]1[C@@H](OCCN(C)Cc2ccccc2)O[C@@H]2O[C@@]3(C)CC[C@H]4[C@H](C)CC[C@@H]1[C@@]24OO3.O=C(O)C(=O)O
Plasmodium falciparum [1]
  IC50: 1.44 nM
CHO
  IC50: 141000 nM
Plasmodium falciparum [2]
  IC50: 20.1 nM
Plasmodium falciparum [3]
  Ratio IC50: 13.888

## C[C@H]1[C@@H](OCCNCCN2CCCCC2)O[C@@H]2O[C@@]3(C)CC[C@H]4[C@H](C)CC[C@@H]1[C@@]24OO3.O=C(O)C(=O)O
Plasmodium falciparum [1]
  IC50: 6.72 nM
CHO
  Activity: Non-toxic
Plasmodium falciparum [2]
  IC50: 66.7 nM
Plasmodium falciparum [3]
  Ratio IC50: 9.932

## C[C@H]1[C@@H](OCCNCCNc2ccccc2)O[C@@H]2O[C@@]3(C)CC[C@H]4[C@H](C)CC[C@@H]1[C@@]24OO3.O=C(O)C(=O)O
Plasmodium falciparum [1]
  IC50: 2.61 nM
CHO
  IC50: 47500 nM
Plasmodium falciparum [2]
  IC50: 55.1 nM
Plasmodium falciparum [3]
  Ratio IC50: 21.086

## C[C@H]1[C@@H](OCCN2CCCCC2)O[C@@H]2O[C@@]3(C)CC[C@H]4[C@H](C)CC[C@@H]1[C@@]24OO3.O=C(O)C(=O)O
Plasmodium falciparum [1]
  IC50: 3.31 nM
CHO
  Activity: Non-toxic
Plasmodium falciparum [2]
  IC50: 32.1 nM
Plasmodium falciparum [3]
  Ratio IC50: 9.695

## C[C@H]1[C@@H](OCCN2CCOCC2)O[C@@H]2O[C@@]3(C)CC[C@H]4[C@H](C)CC[C@@H]1[C@@]24OO3.O=C(O)C(=O)O
Plasmodium falciparum [1]
  IC50: 4.64 nM
CHO
  Activity: Non-toxic
Plasmodium falciparum [2]
  IC50: 16.2 nM
Plasmodium falciparum [3]
  Ratio IC50: 3.483

## C[C@H]1[C@@H](OCCNCc2ccco2)O[C@@H]2O[C@@]3(C)CC[C@H]4[C@H](C)CC[C@@H]1[C@@]24OO3.O=C(O)C(=O)O
Plasmodium falciparum [1]
  IC50: 2.41 nM
CHO
  IC50: 79700 nM
Plasmodium falciparum [2]
  IC50: 21.4 nM
Plasmodium falciparum [3]
  Ratio IC50: 8.858

## CC[C@H]1CN2CCc3cc(OC)c(OC)cc3[C@@H]2C[C@@H]1C[C@H]1NCCc2cc(OC)c(OC)cc21 [EMETINE]
CHO
  IC50: 19.8 nM

## C[C@H]1[C@@H](O)O[C@@H]2O[C@@]3(C)CC[C@H]4[C@H](C)CC[C@@H]1[C@@]24OO3 [ARTENIMOL]
Plasmodium falciparum [1]
  IC50: 0.785 nM
Plasmodium falciparum [2]
  IC50: 3.48 nM
Plasmodium falciparum [3]
  Ratio IC50: 4.433

## CC(C)N(CCNCCO[C@H]1O[C@@H]2O[C@@]3(C)CC[C@H]4[C@H](C)CC[C@@H]([C@H]1C)[C@@]24OO3)C(C)C.O=C(O)C(=O)O
Plasmodium falciparum [1]
  IC50: 1.83 nM
CHO
  Activity: Non-toxic
Plasmodium falciparum [2]
  IC50: 48.1 nM
Plasmodium falciparum [3]
  Ratio IC50: 26.24

## C[C@H]1[C@@H](OCCNCCN2CCOCC2)O[C@@H]2O[C@@]3(C)CC[C@H]4[C@H](C)CC[C@@H]1[C@@]24OO3.O=C(O)C(=O)O
Plasmodium falciparum [1]
  IC50: 6.88 nM
CHO
  Activity: Non-toxic
Plasmodium falciparum [2]
  IC50: 61.6 nM
Plasmodium falciparum [3]
  Ratio IC50: 8.945

## C[C@H]1[C@@H](OCCNCCCn2ccnc2)O[C@@H]2O[C@@]3(C)CC[C@H]4[C@H](C)CC[C@@H]1[C@@]24OO3.O=C(O)C(=O)O
Plasmodium falciparum [1]
  IC50: 6.04 nM
CHO
  Activity: Non-toxic
Plasmodium falciparum [2]
  IC50: 189 nM
Plasmodium falciparum [3]
  Ratio IC50: 31.343

## C[C@H]1[C@H](OC(=O)CCC(=O)[O-])O[C@@H]2O[C@@]3(C)CC[C@H]4[C@H](C)CC[C@@H]1[C@@]24OO3.[Na+] [SODIUM ARESUNATE]
Plasmodium falciparum [1]
  IC50: 0.933 nM
Plasmodium falciparum [2]
  IC50: 25.9 nM
Plasmodium falciparum [3]
  Ratio IC50: 27.719
